# Measured values from different studies.
# Lines come from different studies, so protocols differ.
# Target: Serine/threonine-protein kinase PAK 2 (PAK2, Homo sapiens, UniProt Q13177)
Compound,test,conditions,endpoint,value
CCCS(=O)(=O)Nc1ccc(F)c(C(=O)c2c[nH]c3ncc(-c4ccc(Cl)cc4)cc23)c1F,"enzyme activity, inhibitor",1 µM,inhibition,< 10%
CC(C)(C)c1nc(-c2cccc(NS(=O)(=O)c3c(F)cccc3F)c2F)c(-c2ccnc(N)n2)s1,"enzyme activity, inhibitor, radiometric",1 µM,remaining activity,88%
CCOc1cc(-c2nncn2C)ccc1Nc1ncc2cc(C)nc(NCC(C)(C)C)c2n1,"enzyme activity, inhibitor, FRET",1 µM,inhibition,< 15%
COc1cc(Nc2cnc(C#N)c(O[C@H](C)CN(C)C)n2)ncc1-c1cnn(C)c1,"enzyme activity, inhibitor, radiometric",1 µM,remaining activity,100%
COc1cc2ncnc(Nc3ccc(Oc4ccccc4)c(C)c3C)c2cc1OC,"enzyme activity, inhibitor",1 µM,inhibition,7%
Cc1cc(NC(=O)c2cccc3cc(-c4cccc5[nH]nc(N)c45)ccc23)ccc1F,"enzyme activity, inhibitor",0.1 µM,activity vs control,98%
CCN(CC)CCNC(=O)c1c(C)[nH]c(/C=C2\C(=O)Nc3ccc(F)cc32)c1C,"enzyme activity, inhibitor",0.3 µM,inhibition,-8%
Nc1ncnc2occ(-c3ccc(NC(=O)Nc4cc(C(F)(F)F)ccc4F)cc3)c12,"cell-free assay, inhibitor",20 µM,remaining signal,60%
COc1cc(Nc2c(C#N)cnc3cc(OCCCN4CCN(C)CC4)c(OC)cc23)c(Cl)cc1Cl,cell-free assay,0.5 µM,remaining signal,69.4%
Cc1ccc(Nc2nccc(N(C)c3ccc4c(C)n(C)nc4c3)n2)cc1S(N)(=O)=O,"enzyme activity, inhibitor",0.3 µM,inhibition,1%
Clc1ccc(Nc2nnc(Cc3ccncc3)c3ccccc23)cc1,cell-free assay,0.5 µM,remaining signal,101%
CS(=O)(=O)N1CCCC(NC(=O)[C@H](CCC2CCCCC2)NC(=O)c2ccc(CNC(=O)c3cnc4ccccn34)cc2)C1 (some centres unmarked),"cell-free assay, competition with immobilised ligand",0.1 µM,remaining binding,93%
CNCc1ccc(-c2cc(-c3nc(-c4ccc(S(=O)(=O)C(C)C)cc4)cnc3N)on2)cc1,"enzyme activity, inhibitor",0.4 µM,inhibition,7%
Cn1c(=O)n(-c2ccc(C(C)(C)C#N)cc2)c2c3cc(-c4cnc5ccccc5c4)ccc3ncc21,"enzyme activity, inhibitor",10 µM,remaining activity,87%
Cc1cc(NC(=O)c2cccc(S(F)(F)(F)(F)F)c2)cc(-n2ccn3nc(-c4cccnc4)cc23)c1,"cell-free assay, competition with immobilised ligand",1 µM,remaining binding,100%
FC(F)c1nc2ccccc2n1-c1nc(N2CCOCC2)nc(N2CCOCC2)n1,"enzyme activity, inhibitor",10 µM,remaining activity,100%
O=C1Nc2ccc(Cl)cc2C1=Cc1cc(Cl)c(O)c(Cl)c1,cell-free assay,0.5 µM,remaining signal,96.8%
Cc1ccc(NC(=O)c2ccc(C)c(C(F)(F)F)c2)cc1C#Cc1nn(C2CCC(O)CC2)c2ncnc(N)c12 (centres unmarked),cell-free assay,10 µM,remaining signal,68%
Cc1noc([C@H]2C[C@@H](c3ccc(C(F)(F)F)cc3)CN(C(=O)N3CCS(=O)(=O)C3)C2)n1,"cell-free assay, competition with immobilised ligand",1 µM,remaining binding,87%
O=C(Nc1cnn(-c2csc(C(=O)NC3COC3)c2)c1)Nc1c(F)cccc1Cl,"enzyme activity, inhibitor",5 µM,remaining activity,95.3%
O=C(CSc1nc2nccnc2c(=O)n1CCc1ccccc1)Nc1nccs1,"enzyme activity, inhibitor",10 µM,inhibition,1%
CSc1nc(C)c(-c2ccnc(Nc3ccc(N4CCOCC4)cc3)c2)[nH]1,"enzyme activity, inhibitor",10 µM,inhibition,1.4%
CC(C)CC(=O)N1CCc2nc(-c3ccc(Br)cc3)nc(N(C)Cc3ccccc3)c2C1,"cell-free assay, competition with immobilised ligand",0.1 µM,remaining binding,100%
FC(F)(F)Oc1cccc(-c2cnc3ccc(-c4ccncc4)nn23)c1,"enzyme activity, inhibitor, radiometric",5 µM,activity vs control,88%
CC(C)(O)c1cncc(-c2nc3ccc(F)cc3n2C2CC2)c1,"cell-free assay, competition with immobilised ligand",1 µM,remaining binding,100%
Cc1sc(C(=O)NC2COC2)cc1-n1cc(NC(=O)Nc2c(F)cccc2Cl)cn1,"enzyme activity, inhibitor",10 µM,remaining activity,106%
CN([C@@H]1CCc2c(CC(=O)O)c3ccccc3n2C1)S(=O)(=O)c1ccc(F)cc1,"cell-free assay, competition with immobilised ligand",1 µM,remaining binding,100%
COc1cc(/C=C/C(=O)CC(=O)/C=C/c2ccc(O)c(OC)c2)ccc1O,"enzyme activity, inhibitor",1 µM,activity vs control,84%
Cn1cc(Cl)c2c(Oc3c(F)cc(Nc4cc(Cl)nc(N)n4)cc3F)ccnc21,"cell-free assay, competition with immobilised ligand",0.1 µM,remaining binding,100%
N#CCCc1ccc2c(c1)-c1[nH]c3ccc([N+](=O)[O-])cc3c1CC(=O)N2,cell-free assay,0.5 µM,remaining signal,55.6%
O=C1CCc2cc(Nc3cc(OC4CCOCC4)c([N+](=O)[O-])cc3Cl)ccc2N1,"cell-free assay, competition with immobilised ligand",1 µM,remaining binding,96%
C=CC(=O)Nc1cc(Nc2nccc(Nc3cc(Cl)c(F)cc3C(C)(C)O)n2)c(OC)cc1N1CC[C@@H](N(C)C)C1,"enzyme activity, inhibitor",1 µM,inhibition,5%
